Assay results collected from several papers.
Protocols differ between the studies behind these lines.
Target: 3-phosphoinositide-dependent protein kinase 1 (PDPK1, Homo sapiens, UniProt O15530)
Residues used in one study (O15530 1-556): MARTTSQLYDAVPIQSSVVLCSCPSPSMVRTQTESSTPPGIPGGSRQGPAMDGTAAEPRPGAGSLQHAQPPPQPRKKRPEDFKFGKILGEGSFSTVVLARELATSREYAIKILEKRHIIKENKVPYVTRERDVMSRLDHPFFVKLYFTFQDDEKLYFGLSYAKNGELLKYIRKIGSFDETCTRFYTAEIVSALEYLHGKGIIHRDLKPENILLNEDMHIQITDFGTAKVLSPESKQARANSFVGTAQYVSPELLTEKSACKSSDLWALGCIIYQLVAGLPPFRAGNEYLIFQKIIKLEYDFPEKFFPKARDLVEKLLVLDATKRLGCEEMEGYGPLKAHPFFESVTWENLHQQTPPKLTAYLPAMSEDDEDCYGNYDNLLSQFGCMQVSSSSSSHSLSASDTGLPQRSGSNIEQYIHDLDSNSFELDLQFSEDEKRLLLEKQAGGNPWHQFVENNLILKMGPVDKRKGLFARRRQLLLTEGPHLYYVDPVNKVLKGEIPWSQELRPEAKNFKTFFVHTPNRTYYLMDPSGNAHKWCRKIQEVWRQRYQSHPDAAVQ

COCCOc1nc(-c2ccc(Cl)nc2)nc2c1CN(C(=O)c1ncn3ccccc13)CC2  remaining binding (cell-free assay, competition with immobilised ligand; 0.1 µM): 90%
CCCOc1ccc(OC)c(F)c1C(=O)c1ccc(C(=O)N[C@@H]2CNC[C@H]2NC(=O)c2ccc3[nH]ncc3c2)cc1  remaining activity (enzyme activity, inhibitor; 10 µM): 102%
CCN(CC)c1ccc(C2=NNC(=O)CC2C)cc1[N+](=O)[O-] (stereo not shown)  remaining activity (enzyme activity, inhibitor; 10 µM): 116%
O=C1NC(c2ccccn2)Sc2ccccc21 (stereo not shown)  remaining binding (cell-free assay, competition with immobilised ligand; 1 µM): 97%
Cc1cnc(NC2CCOCC2)nc1-n1cnc(C(=O)NC(CN)c2cc(F)cc(Cl)c2)c1 (stereo not shown)  remaining activity (enzyme activity, inhibitor, radiometric; 1 µM): 84%
CS(=O)(=O)CCNCc1ccc(-c2ccc3ncnc(Nc4ccc(OCc5cccc(F)c5)c(Cl)c4)c3c2)o1  remaining signal (cell-free assay; 0.5 µM): 86.4%
Cc1c(NC(=O)c2cc(C(N)=O)nc3cc(F)ccc23)c(C(F)(F)F)nn1Cc1ccc(C(C)(C)C)cc1  remaining binding (cell-free assay, competition with immobilised ligand; 1 µM): 94%
CC(C)(C)c1nc2c(s1)c1nc(N)ncc1c1ccc(NS(=O)(=O)c3c(F)cccc3F)c(F)c12  remaining activity (enzyme activity, inhibitor, radiometric; 1 µM): 82%
O=C(Nc1cnn(-c2csc(C(=O)NC3COC3)c2)c1)Nc1ccccc1Cl  remaining activity (enzyme activity, inhibitor; 5 µM): 101%
COc1cc(Cl)c(C(=O)N[C@@H](CN[C@H]2CC[C@@H](N)CC2)Cc2ccc(C#N)cc2)cc1-c1ccc(CN[C@H](C)c2ccc(C)cc2)o1  remaining activity (enzyme activity, inhibitor; 1 µM): 73%
CS(=O)(=O)N1CCCC(NC(=O)[C@H](CCC2CCCCC2)NC(=O)c2ccc(CNc3ncnc4c3nnn4-c3ccccc3)cc2)C1 (stereo partly shown)  remaining binding (cell-free assay, competition with immobilised ligand; 0.1 µM): 99%
Nc1ncnc2occ(-c3ccc(NC(=O)Nc4cc(C(F)(F)F)ccc4F)cc3)c12  remaining signal (cell-free assay, inhibitor; 20 µM): 4.3%
Cc1nc(N2CC[C@@H](O)C2)ncc1-c1cc(C(F)(F)F)cc2[nH]ncc12  remaining binding (binding, competition with immobilised ligand; 1 µM): 100%
CC(C)(O)[C@H]1CC[C@H](Nc2ccc3ncc(-c4cccc(C(F)(F)F)c4)n3n2)CC1  remaining activity (enzyme activity, inhibitor; 1 µM): 105%
COc1cc(Nc2cnc(C#N)c(O[C@H](C)CN(C)C)n2)ncc1-c1cnn(C)c1  remaining activity (enzyme activity, inhibitor, radiometric; 1 µM): 76%
COc1cc(/C=C/C(=O)CC(=O)/C=C/c2ccc(O)c(OC)c2)ccc1O  activity vs control (enzyme activity, inhibitor; 1 µM): 90%
O=C(O)c1cc(-c2ccc(C3CCNCC3)cc2)c2ccc(-c3ccc(C(F)(F)F)cc3)cc2c1  remaining binding (cell-free assay, competition with immobilised ligand; 1 µM): 100%
O=C1NC(=O)c2cc(Nc3ccc(F)cc3)c(Nc3ccc(F)cc3)cc21  remaining signal (cell-free assay; 0.5 µM): 102%
Cn1c(=O)n(-c2ccc(C(C)(C)C#N)cc2)c2c3cc(-c4cnc5ccccc5c4)ccc3ncc21  remaining activity (enzyme activity, inhibitor; 10 µM): 98%
CCN(CC)CCNC(=O)c1c(C)[nH]c(/C=C2\C(=O)Nc3ccc(F)cc32)c1C  remaining signal (cell-free assay; 0.5 µM): 81.6%
CNC(=O)c1ccc(Nc2ncc(C(F)(F)F)c(NCc3nccnc3N(C)S(C)(=O)=O)n2)cc1  remaining binding (cell-free assay, competition with immobilised ligand; 0.1 µM): 81%
COc1ccc(COc2ccc(Cc3cnc(N)nc3N)cc2OC)cc1  remaining signal (cell-free assay; 0.5 µM): 89.4%
CC(C)CC(=O)N1CCc2nc(-c3ccc(Br)cc3)nc(N(C)Cc3ccccc3)c2C1  remaining binding (cell-free assay, competition with immobilised ligand; 0.1 µM): 100%
C#Cc1cccc(Nc2ncnc3cc(OCCOC)c(OCCOC)cc23)c1  remaining signal (cell-free assay; 0.5 µM): 83.8%
CC(C)(C)C(=O)c1sc(NC2CCCCC2)nc1N  remaining activity (enzyme activity, inhibitor; 10 µM): 108%
